Experimental data from ChEMBL document CHEMBL2375308, “Synthesis and selected immunological properties of substituted quino[3,2-b]benzo[1,4]thiazines” (Eur J Med Chem, 2013).

What was measured:
[1] = test system: PBMC; test: Inhibition of LPS-induced TNFalpha production in human PBMC at 25 ug/mL after overnight incubation relative to DMSO-treated control; format: functional
Outline: (§1)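 Single-donor venous blood diluted 10× in RPMI-1640, 1 mL aliquots, stimulated with LPS (E. coli O111:B4). Compounds added at […]; corresponding DMSO dilutions as controls. Overnight incubation, supernatants frozen at −20 °C, TNF-α measured by biological assay; percentage inhibition versus DMSO control.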

[2] = test system: PBMC; test: Inhibition of LPS-induced TNFalpha production in human PBMC at 5 ug/mL after overnight incubation relative to DMSO-treated control; format: functional; outline: as §1
[3] = test system: PBMC; test: Antiproliferative activity against PHA-stimulated human PBMC at 50 ug/mL after 4 days by MTT assay relative to DMSO-treated control; format: functional
Outline: (§2)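 PBMC from one donor's heparinized blood, Ficoll gradient isolated, in RPMI-1640 with 10% FCS; 2 × 10⁵ cells/well. PHA added at […]; compounds from DMSO stock (10 mg/mL) diluted in medium; matching DMSO dilutions as control. Four-day culture, proliferation read by MTT colorimetry; percentage inhibition versus control.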

[4] = test system: PBMC; test: Antiproliferative activity against PHA-stimulated human PBMC at 10 ug/mL after 4 days by MTT assay relative to DMSO-treated control; format: functional; outline: as §2
[5] = test system: PBMC; test: Cytotoxicity against human PBMC cells at 10 ug/mL after 24 hrs by MTT assay relative to DMSO-treated control; format: cell-based
Outline: (§3)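 Ficoll-isolated PBMC ([…]) in supplemented RPMI-1640, 2 × 10⁵/well, cultured 24 h with the preparations at the indicated concentrations; compounds dissolved in DMSO (10 mg/mL stock) and diluted in medium.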

[6] = test system: PBMC; test: Cytotoxicity against human PBMC cells at 50 ug/mL after 24 hrs by MTT assay relative to DMSO-treated control; format: cell-based; outline: as §3

Compound | inhibition at 25 µg/mL [1] | inhibition at 5 µg/mL [2] | Activity [3] | Activity [4] | Activity [5] | Activity [6]
FC(F)(F)c1ccc2c(c1)Nc1nc3ccccc3cc1S2 | 48.8% | 72.3% | 0.3% | 21.7% | Non-toxic | 21.5%
Clc1ccc2c(c1)Nc1nc3ccccc3cc1S2 | 19.2% | -1.2% | 27.1% | 16.3% | Non-toxic | Non-toxic
O=C(NCCCl)NCCCCN1c2ccc(Cl)cc2Sc2cc3ccccc3nc21 | 56% | 54.8% | 94.6% | 98.4% | 19.2% | 86.3%
O=C(NCCCl)NCCCN1c2ccccc2Sc2cc3ccccc3nc21 | 5% | 14.6% | 77.9% | 11.2% | 8.5% | Non-toxic
Clc1ccc2c(c1)Sc1cc3ccccc3nc1N2CCN1CCCCC1 | 56.7% | -70.5% | 98.2% | 96.3% | 19.2% | 83.8%
CCOC(=O)NCCCCN1c2ccccc2Sc2cc3ccccc3nc21 | 12.3% | 0.2% | 83.7% | 73.9% | Non-toxic | Non-toxic
Cc1ccc(S(=O)(=O)NCCCCN2c3ccc(Cl)cc3Sc3cc4ccccc4nc32)cc1 | -12.7% | 20.7% | 19.8% | 13.2% | Non-toxic | Non-toxic
CSc1ccc2c(c1)Sc1cc3ccccc3nc1N2CCCNC(=O)NCCCl | 1% | 50.7% | 93.7% | 93% | Non-toxic | 92.7%
CC(=O)NCCCCN1c2ccccc2Sc2cc3ccccc3nc21 | 20.2% | 0% | 94.3% | 72.7% | Non-toxic | Non-toxic
CS(=O)(=O)NCCCN1c2ccccc2Sc2cc3ccccc3nc21 | 60.6% | 8.1% | 74.6% | 36.6% | Non-toxic | Non-toxic
Cc1ccc(S(=O)(=O)NCCCCN2c3ccccc3Sc3cc4ccccc4nc32)cc1 | 12.5% | 15.8% | 2.4% | 3.3% | Non-toxic | Non-toxic
Brc1ccc2c(c1)Sc1cc3ccccc3nc1N2 | 10.1% | 16.2% | 19% | -9.7% | Non-toxic | Non-toxic
FC(F)(F)c1ccc2c(c1)Sc1cc3ccccc3nc1N2 | -5.6% | 51.1% | 61% | 24.9% | Non-toxic | Non-toxic
CS(=O)(=O)NCCCCN1c2ccc(Cl)cc2Sc2cc3ccccc3nc21 | 24.5% | -7.5% | 43.9% | 59.4% | Non-toxic | Non-toxic
CS(=O)(=O)NCCCCN1c2ccccc2Sc2cc3ccccc3nc21 | 42.3% | 14% | 94.3% | 42.3% | Non-toxic | Non-toxic
CCOC(=O)NCCCN1c2ccc(Cl)cc2Sc2cc3ccccc3nc21 | 31.7% | 10.3% | 60.4% | 45% | Non-toxic | Non-toxic
